Measurements pooled from the literature.
Each line is one published result; the experiments were not run side by side.
Target: Calcium/calmodulin-dependent protein kinase type II subunit delta (CAMK2D, Homo sapiens, UniProt Q13557)

CNC(=O)c1cc(Oc2ccc(NC(=O)Nc3ccc(Cl)c(C(F)(F)F)c3)cc2)ccn1
inhibition (enzyme activity; inhibitor; 10 µM): 79%

O=C1NC(=O)c2cc(Nc3ccc(F)cc3)c(Nc3ccc(F)cc3)cc21
remaining signal (cell-free assay; 0.5 µM): 97.9%

CN1CC(Oc2cnc(C#N)cc2-c2ccn3nc(NC(=O)C4CC4)cc3c2)C1
inhibition (enzyme activity; inhibitor; 1 µM): -3%

O=C(Nc1cnn(-c2csc(C(=O)NC3COC3)c2)c1)Nc1ccccc1Cl
remaining activity (enzyme activity; inhibitor; 5 µM): 103%

COc1cc2ncnc(Nc3ccc(Oc4ccccc4)cc3C)c2cc1OC
inhibition (enzyme activity; inhibitor; 1 µM): 4%

Cc1ccc(Nc2nccc(N(C)c3ccc4c(C)n(C)nc4c3)n2)cc1S(N)(=O)=O
inhibition (enzyme activity; inhibitor; 10 µM): 66%

CCCCNc1ncc2c(-c3ccc(F)cc3)nn(C[C@H]3CC[C@H](N)CC3)c2n1
inhibition (target engagement in cells; inhibitor; chemoproteomics; 20 mM): 44.3%

C[C@@H]1CCN(C(=O)CC#N)C[C@@H]1N(C)c1ncnc2[nH]ccc12
remaining signal (cell-free assay; 0.5 µM): 98.2%

CCOC(=O)c1cc2cc(-c3cc(C(=O)NCc4ccc(C(=O)O)cc4)nn3C)ccc2[nH]1
remaining binding (cell-free assay; competition with immobilised ligand; 0.1 µM): 91%

CCCS(=O)(=O)Nc1ccc(F)c(C(=O)c2c[nH]c3ncc(-c4ccc(Cl)cc4)cc23)c1F
inhibition (enzyme activity; inhibitor; 1 µM): < 10%

CNCc1ccccc1-c1csc([C@H](C)Nc2nc(C)nc3cc(OC)c(OC)cc23)c1
remaining binding (cell-free assay; competition with immobilised ligand; 1 µM): 97%

CC(C)(O)[C@H]1CC[C@H](Nc2ccc3ncc(-c4cccc(C(F)(F)F)c4)n3n2)CC1
remaining activity (enzyme activity; inhibitor; 1 µM): 81.8%

CCN1CCN(Cc2ccc(NC(=O)c3ccc(C)c(Oc4ccnc5[nH]ccc45)c3)cc2C(F)(F)F)CC1
inhibition (target engagement in cells; inhibitor; chemoproteomics; Huh-7; 1 µM): -12%

CC(C)(C)c1nc2c(s1)c1nc(N)ncc1c1ccc(NS(=O)(=O)c3c(F)cccc3F)c(F)c12
remaining activity (enzyme activity; inhibitor; radiometric; 1 µM): 96%

CC1=C(C#N)[C@@H](c2ccc3[nH]nc(C)c3c2)C(C#N)=C(c2ccc(Cl)cc2)N1
remaining binding (cell-free assay; competition with immobilised ligand; 1 µM): 82.1%

Cc1ccc(C(=O)NCc2ccsc2)cc1C#Cc1cn(C(C)C)c2ncnc(N)c12
activity vs control (enzyme activity; inhibitor; 1 µM): 102%

O=C1NC(c2ccccn2)Sc2ccccc21 (stereo not shown)
remaining binding (cell-free assay; competition with immobilised ligand; 1 µM): 75%

CCN(CC)CCNC(=O)c1c(C)[nH]c(/C=C2\C(=O)Nc3ccc(F)cc32)c1C
inhibition (enzyme activity; inhibitor; 10 µM): 96%

Cc1ccc(NC(=O)c2ccc(C)c(C(F)(F)F)c2)cc1C#Cc1nn(C2CCC(O)CC2)c2ncnc(N)c12 (stereo not shown)
remaining signal (cell-free assay; 10 µM): 89%

CCCOc1ccc(OC)c(F)c1C(=O)c1ccc(C(=O)N[C@@H]2CNC[C@H]2NC(=O)c2ccc3[nH]ncc3c2)cc1
remaining activity (enzyme activity; inhibitor; 10 µM): 53%

COc1cccc(CNC(=O)c2nc3scc(COCc4ccc(C(=O)O)cc4)c3c(=O)[nH]2)c1
remaining binding (cell-free assay; competition with immobilised ligand; 1 µM): 100%

COc1cc(Nc2c(C#N)cnc3cc(OCCCN4CCN(C)CC4)c(OC)cc23)c(Cl)cc1Cl
remaining signal (cell-free assay; 0.5 µM): 94.6%

O=C(NCc1ncc(C(F)(F)F)cc1Cl)c1ccc2c(c1)C1(CCS(=O)(=O)CC1)[C@H](C1CC1)N2S(=O)(=O)c1ccc(F)cc1
remaining binding (cell-free assay; competition with immobilised ligand; 1 µM): 100%

Cc1cnc(NC2CCOCC2)nc1-n1cnc(C(=O)NC(CN)c2cc(F)cc(Cl)c2)c1 (stereo not shown)
remaining activity (enzyme activity; inhibitor; radiometric; 1 µM): 91%

Cc1c(NC(=O)c2cc(C(N)=O)nc3cc(F)ccc23)c(C(F)(F)F)nn1Cc1ccc(C#N)cc1
remaining binding (cell-free assay; competition with immobilised ligand; 1 µM): 90%

COc1cc(Cl)c(C(=O)N[C@@H](CN[C@H]2CC[C@@H](N)CC2)Cc2ccc(C#N)cc2)cc1-c1ccc(CN[C@H](C)c2ccc(C)cc2)o1
remaining activity (enzyme activity; inhibitor; 1 µM): 100%

O=C(NS(=O)(=O)c1ccc(NCC2CCOCC2)c([N+](=O)[O-])c1)c1ccc(N2CCN(Cc3ccc(C(F)(F)F)cc3-c3ccc(Cl)cc3)CC2)cc1Oc1cnc2[nH]ccc2c1
remaining binding (cell-free assay; competition with immobilised ligand; 1 µM): 100%

Cc1cc(NC(=O)c2cccc3cc(-c4cccc5[nH]nc(N)c45)ccc23)ccc1F
activity vs control (enzyme activity; inhibitor; 0.1 µM): 102%
